TNAP act hi DEA – TNAP (human) activation, high acceptor | P05186 | purified TNAP, CDP-star luminescence, 1 M DEA, 30 min; stronger effect = higher value; 0 = EDTA background, 1 = DMSO-only activity | activation factor at 20 µM | 200,000 tested, under 10 active;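 active = activation factor at least 2 at 20 µM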
Target sequence (P05186 whole entry, looked up): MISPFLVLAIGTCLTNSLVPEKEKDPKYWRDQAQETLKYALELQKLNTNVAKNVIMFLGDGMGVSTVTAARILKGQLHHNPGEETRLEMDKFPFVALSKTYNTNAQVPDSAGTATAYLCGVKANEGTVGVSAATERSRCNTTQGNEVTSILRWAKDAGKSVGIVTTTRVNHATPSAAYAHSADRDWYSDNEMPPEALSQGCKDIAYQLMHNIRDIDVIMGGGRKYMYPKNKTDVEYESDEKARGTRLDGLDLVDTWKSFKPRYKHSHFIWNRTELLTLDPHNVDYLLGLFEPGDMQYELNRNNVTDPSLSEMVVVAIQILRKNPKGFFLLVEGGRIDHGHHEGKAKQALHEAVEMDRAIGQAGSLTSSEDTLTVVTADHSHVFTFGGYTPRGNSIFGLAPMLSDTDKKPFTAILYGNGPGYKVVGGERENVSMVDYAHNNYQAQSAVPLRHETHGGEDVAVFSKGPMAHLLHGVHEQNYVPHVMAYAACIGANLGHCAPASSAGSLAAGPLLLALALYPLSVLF
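Control set: EDTA negative control, DMSO positive control / Assay system: human TNAP / Quantity: TNAP 1/800 final / Evaluation: TNAP activation factor scaled between EDTA and DMSO control wells / Measured by: luminescent substrate turnover signal / Compound dosing: one dose, 20 µM / Times: 30 min enzyme reaction at room temperature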
Yeast life ext – extends the lifespan of yeast; AID 775; inhibition of the nicotinamide effect, % at 10 µM; 0.68% of 130,000 active; S. cerevisiae growth with nicotinamide, OD615; deaD strain in restrictive glucose medium;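 active = inhibition above a set limit, placed 3 SD over the median of all compounds, cut at about 26% in these data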;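 also: 0% = nicotinamide-treated wells and 100% = cells grown without nicotinamide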
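System: DeaD-strain S. cerevisiae / Buffer or medium: CSMM-D, restrictive glucose (dextrose) synthetic minimal medium / Probe or stimulus: nicotinamide, 1.5 mM, co-present with compound / Compound: one concentration, 10 µM, DMSO 0.25% / Incubation: 48 h compound exposure at 30 °C, humidified / Technique: optical density (absorbance) at 615 nm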
Yeast growth inh – chemicals that inhibit yeast BB579 growth in restrictive medium (lifespan-shortening candidates); S. cerevisiae BB579 growth, OD615, 48 h; inhibition, % at 10 µM; 0.51% of 140,000 active; AID 804;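 active = inhibition above a set limit, 3 SD over the mean compound inhibition, cut at about 44% in these data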
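controls = amphotericin B 10 µg/mL, positive | assay system = DeaD yeast strain BB579 | schedule = 48 h compound exposure at 30 °C after 4 h preincubation | detection = OD615 turbidity measurement | medium = restrictive CSMM-D medium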
TNAP inh hi DEA – blocks human TNAP under high phosphate acceptor concentration; inhibition, % at 20 µM; purified TNAP, CDP-star luminescence, 1 M DEA; P05186; 0.03% of 200,000 active;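 active = over 50% inhibition of tissue-nonspecific alkaline phosphatase at 20 µM in the single-dose screen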;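 also: plate controls were DMSO wells for no effect and EDTA-quenched wells as full inhibition for full effect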
TNAP inh no acc – blocks human TNAP activity with no phosphate acceptor present; AID 1012; inhibition, % at 20 µM; 0.26% of 200,000 active; P05186; purified TNAP, CDP-star luminescence, 30 min;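 active = tissue-nonspecific alkaline phosphatase inhibition above about 50% at 20 µM in the single-dose screen, limit read from the data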;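 also: 0% = DMSO negative control and 100% = EDTA positive control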
RAM inhibit – inhibitors of the yeast RAM network. inhibition, % at 50 µM. 1.8% of 190,000 active. S. cerevisiae dse1pr::URA3 reporter, 5-FOA growth OD615, 2 d; analog-sensitive cbk1-as2 kinase mutant strain;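 active = inhibition above a set limit, 3 SD over mean compound inhibition, cut at about 8.4% in these data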;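 also: 0% = DMSO-only wells with no growth and 100% = 10 µM 1-NA-PP1 full growth; inhibition rescues growth on 5-FOA so higher OD means more RAM inhibition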
* marks the source's active call; other numbers are inactive results; . = not tested or not shown. Shown are actives, neighbours in structure and some others; about 2.8% of the full set was active somewhere.

SMILES | TNAP act hi DEA | Yeast life ext | Yeast growth inh | TNAP inh hi DEA | TNAP inh no acc | RAM inhibit
CN1CCN(Cc2cc(COCc3ccccc3)c3cccnc3c2O)CC1 | 1.1 | -3 | 51* | -7 | -11 | -1
CCCCOc1ccc(C(=O)N/C(=C\c2cccc([N+](=O)[O-])c2)C(=O)OC(C)C)cc1 | 1 | -10 | -41 | 0 | -8 | 8.8*
O=C(NC(=S)N1CCc2ccccc21)c1ccccc1Br | 1 | 27* | -24 | 4 | -2 | 0
Cc1cc(/C=C2/C(=O)NN(c3ccccc3)C2=O)c(C)n1-c1ccc(O)cc1 | 0.9 | 8 | -3 | 11 | -6 | 9.9*
COc1ccc(C(CC(=O)NCc2ccccc2)Sc2n[nH]c(-c3ccc(Cl)cc3)n2)cc1 (stereo unspecified) | 1 | 7 | -32 | 1 | 4 | 8.7*
Cc1cc(NC(c2ccc(Cl)cc2)c2ccc3cccnc3c2O)no1 (stereo unspecified) | 1.1 | -33 | 95* | -7 | -19 | -1
CC(C)c1ccc2occ(-c3nn[nH]n3)c(=O)c2c1 | 1 | 59* | -27 | -2 | -1 | 1
Cn1ccnc1SCC(=O)Nc1ccc2c(c1)OC(F)(F)O2 | 1 | . | . | -4 | 3 | 2
COc1ccc(C(=O)COC(=O)c2cc(S(=O)(=O)NCc3ccccc3)ccc2O)cc1 | 1.1 | . | . | -6 | -8 | 9.1*
COc1ccc(NC(C)=O)cc1NC(=O)CN1CCN(C(=O)c2ccco2)CC1 | 1 | -12 | -1 | 1 | -10 | -1
Brc1cccc(-c2n[nH]c(-c3ccccc3)n2)c1 | 1 | -23 | -11 | -4 | 57* | 1
COc1ccc2oc3ccc(OC)cc3c(=O)c2c1 | 1 | -25 | 39 | -4 | -12 | 3
Cn1cc(C(=O)NCN2CCCCC2)c2ccccc21 | 1 | -6 | -17 | -4 | -15 | 1
CCOC(=O)c1ccc[n+](CC(=O)Nc2cc(C(F)(F)F)ccc2Cl)c1 | 1 | . | . | 1 | -6 | 0
Cn1c(-c2ccc(Br)cc2)cnc1NCc1cccnc1 | 1 | 42* | -29 | -4 | -12 | 2
Cc1[nH]n(-c2nc(-c3ccc(Cl)cc3)cs2)c(=O)c1N=Nc1ccc(O)cc1 | 0.8 | . | . | 24 | 24 | 9.8*
CCOc1ccc(NS(=O)(=O)c2cnc(Cl)c(Cl)c2)cc1 | 1 | 2 | -66 | 1 | -1 | -1
CCNC(=S)NNC(=O)c1cc(-c2cc(C)ccc2C)nc2ccccc12 | 1 | -13 | 10 | -2 | -21 | 1
Cc1[nH]n(-c2ccc([N+](=O)[O-])cc2)c(=O)c1C=NCC1CCCO1 (stereo unspecified) | 1.1 | . | . | -5 | -12 | 2
COc1ccc(NC(=O)CSc2nc3ccsc3c(=O)n2CCCCCC(=O)O)cc1 | 1 | . | . | -3 | -11 | 11*
CCOC(=O)C1=NN(c2ccccc2C)C2=NC(C)=C(C(=O)OC)C(c3cccs3)N12 (stereo unspecified) | 1 | . | -14 | -3 | -7 | 2
O=C1C(=O)c2c(C(=O)c3ccccc3)coc2-c2ccccc21 | 0.9 | -16 | 99* | 8 | -1 | -1
CCn1cc(Cl)c(C(=O)N2N=C3/C(=C/c4cccs4)CCCC3C2c2cccs2)n1 (stereo unspecified) | 1 | . | -53 | -3 | 19 | 10*
COc1cc(CNn2c(C)n[nH]c2=S)cc(Br)c1OCc1ccc(F)cc1 | 0.9 | 0 | -30 | 6 | 31 | 4
CCOc1cc(CNc2nn[nH]n2)ccc1OCC(=O)NC(C)(C)C | 1 | . | . | -1 | -6 | 0
SMILES | TNAP act hi DEA | Yeast life ext | Yeast growth inh | TNAP inh hi DEA | TNAP inh no acc | RAM inhibit
CCn1c(CNC(=O)Cc2ccc(OC)cc2)nnc1SCC(=O)Nc1ccc(C(=O)O)cc1 | 1 | . | . | -3 | -4 | 8.8*
Cc1sc2ncn(C(C)C(=O)OC3CCCCC3)c(=O)c2c1C (stereo unspecified) | 0.9 | 27* | -40 | 5 | 4 | 0
Cc1ccc(C(=O)O)cc1N=Cc1cc(Br)cc(Br)c1O | 1 | 4 | 90* | -2 | 1 | 1
COc1ccc(OCc2nc3c4c(ncn3n2)-c2ccccc2CC42CCCC2)cc1 | 1 | 0 | -45 | -3 | -16 | 5
OCc1ccnc2c(O)cccc12 | 1 | -14 | 54* | 1 | 3 | -1
O=C(NC1CCCCC1)C(c1cccs1)N(C(=O)c1ccccn1)c1ccccc1 (stereo unspecified) | 1 | 3 | -51 | -4 | -20 | 9.5*
CC1CCc2c(sc3nc(CN4CCOCC4)nc(Sc4ccccc4)c23)C1 (stereo unspecified) | 1 | -7 | 46* | 3 | -3 | -1
C=CCn1c(SCC(=O)N2CCOCC2)nc(O)cc1=O | 1 | -3 | -30 | -2 | -10 | 0
Cc1n[nH]c(C)c1S(=O)(=O)N1CCN(c2ccccn2)CC1 | 1 | -9 | -7 | -4 | 59* | -1
COc1ccc(S(=O)(=O)N(CC(=O)NCC2CCCO2)c2ccccc2)cc1OC (stereo unspecified) | 1.1 | -10 | 22 | -7 | -10 | 0
CC(C)C(NS(=O)(=O)c1ccc2c(c1)oc(=O)n2C)C(=O)N1CCN(Cc2ccccc2)CC1 (stereo unspecified) | 1 | -6 | -55 | -2 | 20 | 2
CCC(Sc1nc2ccccc2c(=O)n1CC1CCCO1)C(=O)NCc1cccnc1 (stereo unspecified) | 1 | -6 | 13 | -4 | -9 | 0
CCc1ccccc1NC(=O)CC1SCCNC1=O (stereo unspecified) | 1.1 | . | . | -7 | -18 | 5
O=C(OCc1ccccc1)/C(=C/c1ccc(Cl)cc1)NC(=O)c1ccccc1Cl | 1.1 | -1 | -56 | -7 | -14 | 9.2*
O=C(NNC(=O)c1ccc2ccccc2c1O)c1ccccc1Cl | 1 | -1 | 8 | 0 | 65* | 0
Nc1sc(-c2ccccc2)cc1C(=O)O | 1 | 84* | -38 | 2 | -16 | 0
O=C(Cn1c(C(=O)N2CCN(C3CCCC3)CC2)cc2sccc21)c1ccccc1 | 1.1 | -2 | 0 | -8 | -3 | 2
CCOC(=O)c1ccc(NC(=O)c2cn(CCC#N)nc2-c2ccc3c(c2)OCCO3)cc1 | 1 | 10 | -30 | -2 | -65 | 2
O=C(COc1ccccc1C(=O)NCc1ccncc1)Nc1ccc(Br)cc1 | 1.1 | . | . | -6 | -13 | 1
COc1ccccc1N(Cc1ccccc1)S(=O)(=O)c1cc(C(=O)O)ccc1Cl | 1 | . | . | 2 | -2 | 3

Bioassay records (PubChem BioAssay)
